# Test: Permeability of compound by PAMPA at pH 7.4
# Format: ADME
# Conditions: not given
# Outline: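 Parallel artificial membrane permeation assay at pH 7.4, read as permeability in 10^-6 cm/s. Mean of a single triplicate experiment.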
row,permeability [×10⁻⁶ cm/s],Compound
1,912,Cc1nc(-c2ccc(S(C)(=O)=O)c([N+](=O)[O-])c2)sc1C(=O)N1CCC(C)CC1
2,1420,Cc1nc(-c2ccc(S(C)(=O)=O)c([N+](=O)[O-])c2)sc1C(=O)N1CC2(C)CC1CC(C)(C)C2 (centres undefined)
3,84,CS(=O)(=O)c1ccc(-c2nc(C(F)(F)F)c(C(=O)N3CCc4ccccc4C3)s2)cc1[N+](=O)[O-]
4,791,CS(=O)(=O)c1ccc(-c2nc(C(F)(F)F)c(C(=O)N3CCCCC3)s2)cc1[N+](=O)[O-]
5,287,CS(=O)(=O)c1ccc(-c2ncc(C(=O)N3CCCCC3)s2)cc1[N+](=O)[O-]
6,971,CS(=O)(=O)c1ccc(-c2nc(-c3ccccc3)c(C(=O)N3CCCCC3)s2)cc1[N+](=O)[O-]
7,657,CCc1nc(-c2ccc(S(C)(=O)=O)c([N+](=O)[O-])c2)sc1C(=O)N1CCCCC1
8,280,Cc1nc(-c2ccc(S(C)(=O)=O)c([N+](=O)[O-])c2)sc1C(=O)N1CCCCC1
9,8,CC1(C)CC2CC(C)(CN2C(=O)c2sc(-c3ccc(S(C)(=O)=O)c([N+](=O)[O-])c3)nc2C(F)(F)F)C1 (centres undefined)
10,949,CCc1nc(-c2ccc(S(C)(=O)=O)c([N+](=O)[O-])c2)sc1C(=O)N1CC2(C)CC1CC(C)(C)C2 (centres undefined)

# Continued, compound first:
row,Compound,permeability [×10⁻⁶ cm/s]
1,CS(=O)(=O)c1ccc(C(=O)OCC(=O)NC23CC4CC(CC(C4)C2)C3)cc1[N+](=O)[O-],167
2,CCCN(C(=O)c1csc(-c2ccc(S(C)(=O)=O)c([N+](=O)[O-])c2)n1)c1ccccc1,1620
3,CC1Cc2ccccc2N1C(=O)c1sc(-c2ccc(S(C)(=O)=O)c([N+](=O)[O-])c2)nc1C(F)(F)F (centres undefined),43
4,CN(Cc1ccccc1F)C(=O)c1sc(-c2ccc(S(C)(=O)=O)c([N+](=O)[O-])c2)nc1C(F)(F)F,221
5,CN(Cc1ccccc1)C(=O)c1sc(-c2ccc(S(C)(=O)=O)c([N+](=O)[O-])c2)nc1C(F)(F)F,1500
6,CS(=O)(=O)c1ccc(-c2ncc(C(=O)NC34CC5CC(CC(C5)C3)C4)s2)cc1[N+](=O)[O-],379
7,CN(Cc1cccc(F)c1)C(=O)c1sc(-c2ccc(S(C)(=O)=O)c([N+](=O)[O-])c2)nc1C(F)(F)F,271
8,CN(Cc1cccc(F)c1)C(=O)c1cnc(-c2ccc(S(C)(=O)=O)c([N+](=O)[O-])c2)s1,1030

# Same assay, conditions: read-out: permeability
row,Papp [×10⁻⁶ cm/s],Compound
1,702,CC1CCN(C(=O)c2sc(-c3ccc(S(C)(=O)=O)c([N+](=O)[O-])c3)nc2C(F)(F)F)CC1

# — ChEMBL document CHEMBL2069280, “Synthesis and evaluation of sulfonylnitrophenylthiazoles (SNPTs) as thyroid hormone receptor-coactivator interaction inhibitors” (J Med Chem, 2012)
